In ChEMBL document CHEMBL1154187, “Synthesis and biological evaluation of 2-heteroarylthioalkanoic acid analogues of clofibric acid as peroxisome proliferator-activated receptor alpha agonists” (J Med Chem, 2009):
pEC50: −log10 of the molar value. Activity calls are given as the source filed them. The calls are words filed in the database; no cut-off is given here.

What was measured:
Assay type in all cases: functional, cell-based
[1] = molecular target: T1, Peroxisome proliferator-activated receptor alpha (Homo sapiens) (UniProt Q07869); test: Agonist activity at human PPARalpha expressed in HEK293 cells assessed as receptor transactivation at 150 uM by luciferase reporter gene assay relative to control
T1 sequence (whole entry): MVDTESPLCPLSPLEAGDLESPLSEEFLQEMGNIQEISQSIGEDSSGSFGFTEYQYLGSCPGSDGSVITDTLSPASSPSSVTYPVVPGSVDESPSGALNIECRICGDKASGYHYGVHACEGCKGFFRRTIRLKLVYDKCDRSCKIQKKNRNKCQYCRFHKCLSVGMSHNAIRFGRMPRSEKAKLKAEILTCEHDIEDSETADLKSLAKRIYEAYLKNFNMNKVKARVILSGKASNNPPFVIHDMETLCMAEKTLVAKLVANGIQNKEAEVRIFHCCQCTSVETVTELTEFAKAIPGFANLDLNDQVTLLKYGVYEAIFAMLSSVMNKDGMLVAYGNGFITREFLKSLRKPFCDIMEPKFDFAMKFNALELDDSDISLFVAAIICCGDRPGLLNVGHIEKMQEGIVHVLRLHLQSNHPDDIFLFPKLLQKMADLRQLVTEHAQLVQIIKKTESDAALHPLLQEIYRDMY
Summary of the method: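 Cells co-transfected by calcium phosphate with human PPARα expression plasmid, luciferase reporter and renilla in serum-free medium. Ligand in DMSO (≤0.1% v/v final) added 6 h post-transfection at 150 μM. Luciferase normalized to renilla, expressed as fold activation over untreated cells; at least three separate experiments, mean ± SEM.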

[2] = molecular target: T2, Peroxisome proliferator-activated receptor alpha (Homo sapiens, UniProt Q07869); test: Agonist activity at human PPARalpha expressed in HEK293 cells assessed as receptor transactivation at by luciferase reporter gene assay
T2 sequence (Q07869 whole entry): T1 sequence (whole entry)
Summary of the method: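 Human PPARα reporter-gene transactivation: calcium phosphate co-transfection of receptor plasmid, luciferase reporter and renilla. Ligand in DMSO (≤0.1% v/v final) added 6 h after transfection at five concentrations, 1 to 150 μM. At least three separate experiments, ± SEM.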

[3] = molecular target: T1, Peroxisome proliferator-activated receptor alpha (Homo sapiens); test: Agonist activity at PPARalpha in human HepG2 cells assessed as increase in CPT1A mRNA expression at 150 uM after 48 hrs by RTqPCR relative to untreated control
Summary of the method: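 HepG2 grown in DMEM + 10% FBS, 37 °C, 5% CO2; 1×10^6 cells seeded in six-well dishes, grown 24 h, then given ligand at 150 μM or DMSO vehicle for 48 h. Total RNA by TRIzol; SYBR Green RTqPCR, primers 150 nM final, 60 ng cDNA, 40 cycles. CPT1A normalized to cyclophilin and to vehicle-treated cells; mean ± SEM of four determinations in duplicate.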

For CC(C)(Sc1nc2ccc(C#N)cc2s1)C(=O)O, the Activity [1] was “inactive”.
A fold change (FC) [1] of 2.6 and a pEC50 [2] of 5.01 were found for CCOc1ccc2nc(SC(C)C(=O)O)sc2c1 (racemic) in this work.
In the case of CC(C)(Sc1nc2cc(Br)ccc2s1)C(=O)O, the fold change (FC) [1] was 4.5, the pEC50 [2] was 5.60 and the Activity [3] was “Active”.
For COc1ccc2sc(S[C@@H](C)C(=O)O)nc2c1, the fold change (FC) [1] was 2.9, the pEC50 [2] was 5.72 and the Activity [3] was “Active”.
A fold change (FC) [1] of 1.6 and a pEC50 [2] of 4.44 were found for CC(C)(Sc1nc2cc(Cl)ccc2s1)C(=O)O in this work.
A fold change (FC) [1] of 2.9 and a pEC50 [2] of 4.48 were found for COc1ccc2sc(SC(C)C(=O)O)nc2c1 (racemic) in this work.
For CC(C)(Sc1ccccn1)C(=O)O, the Activity [1] was “inactive”.
A fold change (FC) [1] of 3.2 and a pEC50 [2] of 5.03 were found for CC(Sc1nc2cc(Br)ccc2s1)C(=O)O (racemic) in this work.
A fold change (FC) [1] of 2.3 and a pEC50 [2] of 4.24 were found for COc1ccc2sc(S[C@H](C)C(=O)O)nc2c1 in this work.
A fold change (FC) [1] of 2.6 and a pEC50 [2] of 4.34 were found for CC(C)(Sc1nc2ccc(Br)cc2s1)C(=O)O in this work.
A fold change (FC) [1] of 4.5 and a pEC50 [2] of 4.13 were found for C[C@@H](Sc1nc2cc(Cl)ccc2s1)C(=O)O in this work.
For CC(C)(Sc1nc2cc(C(F)(F)F)ccc2s1)C(=O)O, the Activity [1] was “inactive”.
A fold change (FC) [1] of 2.7 and a pEC50 [2] of 5.03 were found for CCCC(Sc1nc2cc(Cl)ccc2s1)C(=O)O (racemic) in this work.
A fold change (FC) [1] of 2.8, a pEC50 [2] of 5.74 and a fold change (FC) [3] of 2 were found for CC(C)(Sc1ccc(Cl)s1)C(=O)O in this work.
In the case of CC(C)(Sc1cccs1)C(=O)O, the Activity [1] was “inactive”.
A fold change (FC) [1] of 1.6 and a pEC50 [2] of 4.84 were found for O=C(O)C(Sc1nc2cc(Cl)ccc2s1)c1ccccc1 (racemic) in this work.
CC(C)(Sc1nc2ccccc2s1)C(=O)O was tested, and the Activity [1] was “inactive”.
A fold change (FC) [1] of 1.7 and a pEC50 [2] of 4.41 were found for CC(C)(Sc1nc2ccc(Cl)cc2s1)C(=O)O in this work.
In the case of CCCCCCC(Sc1nc2cc(Cl)ccc2s1)C(=O)O (racemic), the Activity [1] was “inactive”.
A fold change (FC) [1] of 1.9 and a pEC50 [2] of 4.07 were found for CC(Sc1nc2ccc(Br)cc2s1)C(=O)O (racemic) in this work.
For CC(Sc1nc2cc(C#N)ccc2s1)C(=O)O (racemic), the Activity [1] was “inactive”.
A fold change (FC) [1] of 2 and a pEC50 [2] of 4.34 were found for COc1ccc2sc(SC(C)(C)C(=O)O)nc2c1 in this work.
A fold change (FC) [1] of 4.7 and a pEC50 [2] of 4.83 were found for CCCC(Sc1nc2ccc(OCC)cc2s1)C(=O)O (racemic) in this work.
A fold change (FC) [1] of 1.6 and a fold change (FC) [3] of 2 were found for CC(C)(Oc1ccc(Cl)cc1)C(=O)O in this work.
A fold change (FC) [1] of 3.3 and a pEC50 [2] of 4.16 were found for CCOc1ccc2nc(SC(C)(C)C(=O)O)sc2c1 in this work.
A fold change (FC) [1] of 3.4 and a pEC50 [2] of 4.20 were found for CC(Sc1nc2cc(Cl)ccc2s1)C(=O)O (racemic) in this work.
A fold change (FC) [1] of 1.7 and a pEC50 [2] of 4.44 were found for CC(C)(Sc1nc2ccc(C(F)(F)F)cc2s1)C(=O)O in this work.
A fold change (FC) [1] of 2.6 and a pEC50 [2] of 4.25 were found for C[C@H](Sc1nc2cc(Cl)ccc2s1)C(=O)O in this work.
A fold change (FC) [1] of 1.9 and a pEC50 [2] of 4.33 were found for CC(C)(Sc1nc2cc(C#N)ccc2s1)C(=O)O in this work.
